From ChEMBL document CHEMBL3745686 (Eur J Med Chem, 2016)
The source made the active and inactive calls. The rule behind the calls is not given here.

Assays:
P2Y purinoceptor 1 [1] = biological target: T1, P2Y purinoceptor 1 (Homo sapiens, UniProt P47900); test: Antagonist activity at human platelet P2Y1 receptor assessed as inhibition of ADP-induced increase in cytosolic calcium level by FLUO-4 staining based flow cytometric analysis; assay type: functional
Summary of the method: (§1)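 Stimulus was extracellular Ca2+ uptake on 1 μM test compound (P2X1, scaled to 20 μM β,γ-CH2-ATP as 100%, selective P2Y1 inhibitor control), or 3 μM ADP (P2Y1 antagonism; omitted for agonism).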

[2] = Anti-aggregatory activity in human platelet rich plasma assessed as inhibition of 20 uM ADP-induced platelet aggregation preincubated for 15 mins by optical aggregometric analysis; assay type: functional, cell-free
P2Y purinoceptor 12 [3] = biological target: T2, P2Y purinoceptor 12 (Homo sapiens, UniProt Q9H244); test: Antagonist activity at human platelet P2Y12 receptor assessed as inhibition of ADP-mediated decrease in intra-platelet phosphorylated VASP by flow cytometric analysis
T2 sequence (Q9H244 whole entry): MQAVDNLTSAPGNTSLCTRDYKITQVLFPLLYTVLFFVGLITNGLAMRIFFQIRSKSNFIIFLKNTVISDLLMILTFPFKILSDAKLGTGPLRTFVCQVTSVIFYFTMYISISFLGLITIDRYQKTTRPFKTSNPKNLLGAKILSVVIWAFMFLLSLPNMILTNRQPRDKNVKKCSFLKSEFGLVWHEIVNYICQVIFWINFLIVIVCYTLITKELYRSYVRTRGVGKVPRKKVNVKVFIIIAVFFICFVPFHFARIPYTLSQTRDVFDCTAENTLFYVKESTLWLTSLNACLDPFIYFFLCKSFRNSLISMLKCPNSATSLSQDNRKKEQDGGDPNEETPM

P2Y purinoceptor 1 [4] = biological target: T1, P2Y purinoceptor 1; test: Agonist activity at human platelet P2Y1 receptor assessed as increase in cytosolic calcium level by FLUO-4 staining based flow cytometric analysis; assay type: functional; summary of the method: as §1
[5] = biological target: T3, P2X purinoceptor 1 (Homo sapiens) (UniProt P51575); test: Agonist activity at human platelet P2X1 receptor assessed as increase in cytosolic calcium level at 1 uM by […] staining based flow cytometric analysis relative to beta,gamma-CH2-ATP; summary of the method: as §1
T3 sequence (whole entry): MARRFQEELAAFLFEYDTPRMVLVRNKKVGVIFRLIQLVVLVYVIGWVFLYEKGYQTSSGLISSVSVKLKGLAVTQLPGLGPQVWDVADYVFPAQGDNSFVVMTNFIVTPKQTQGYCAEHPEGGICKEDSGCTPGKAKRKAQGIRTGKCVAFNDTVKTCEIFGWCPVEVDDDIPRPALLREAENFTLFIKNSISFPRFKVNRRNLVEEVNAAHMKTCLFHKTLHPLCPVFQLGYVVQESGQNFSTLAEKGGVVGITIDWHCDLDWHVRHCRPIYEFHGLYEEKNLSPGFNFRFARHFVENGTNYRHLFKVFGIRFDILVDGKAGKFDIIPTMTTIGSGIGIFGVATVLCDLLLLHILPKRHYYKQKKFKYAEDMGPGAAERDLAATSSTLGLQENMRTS

Platelet [6] = test: Ratio of IC50 for inhibition of 20 uM ADP-induced human platelet aggregation for inhibition of 20 uM ADP-induced human platelet aggregation preincubated for 15 mins; assay type: functional
Platelet [7] = test: Anti-aggregatory activity in human platelet rich plasma assessed as inhibition of ADP-induced platelet shape change; assay type: functional, cell-free
[8] = Anti-aggregatory activity in human platelet rich plasma assessed as inhibition of 20 uM ADP-induced platelet aggregation by optical aggregometric analysis; assay type: functional, cell-free
P2Y purinoceptor 12 [9] = biological target: T2, P2Y purinoceptor 12; test: Agonist activity at human platelet P2Y12 receptor assessed as decrease in intra-platelet phosphorylated VASP by flow cytometric analysis
Platelet [10] = test: Anti-aggregatory activity in human platelet rich plasma assessed as inhibition of 20 uM ADP-induced platelet aggregation at 100 nM preincubated for 15 mins followed by ADP addition measured every 11 secs for 6 mins by 96-well microplate method; assay type: functional, cell-free
Platelet [11] = test: Anti-aggregatory activity in human platelet rich plasma assessed as inhibition of ADP-induced primary and secondary platelet aggregation preincubated for 15 mins followed by ADP addition and 10 secs shaking measured every 27 secs with 10 secs shaking by 96-well microplate method; assay type: functional, cell-free
Summary of the method: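 PRP incubated with compound 15 min at 37 °C, aggregation started with 5 μM ADP and 10 s shaking; absorbance at 580 nm read every 27 s with 10 s shaking between reads; 100% set by platelet-poor plasma, 0% by PRP.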

[12] = biological target: P2Y purinoceptor 6 (Homo sapiens) (UniProt Q15077); test: Effect on human P2Y6 receptor
Chain of P2Y purinoceptor 6 (Homo sapiens) (Q15077 whole entry): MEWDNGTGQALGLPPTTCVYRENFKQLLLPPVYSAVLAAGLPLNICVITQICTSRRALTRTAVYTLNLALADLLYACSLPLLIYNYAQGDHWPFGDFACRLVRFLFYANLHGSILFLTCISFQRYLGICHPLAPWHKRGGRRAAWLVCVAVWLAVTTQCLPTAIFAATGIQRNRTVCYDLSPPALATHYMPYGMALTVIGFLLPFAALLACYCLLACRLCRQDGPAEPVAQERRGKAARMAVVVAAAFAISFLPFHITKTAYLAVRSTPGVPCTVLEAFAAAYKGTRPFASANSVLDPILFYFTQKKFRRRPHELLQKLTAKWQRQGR

[13] = biological target: P2Y purinoceptor 2 (Homo sapiens) (UniProt P41231); test: Effect on human P2Y2 receptor
Chain of P2Y purinoceptor 2 (Homo sapiens) (P41231 whole entry): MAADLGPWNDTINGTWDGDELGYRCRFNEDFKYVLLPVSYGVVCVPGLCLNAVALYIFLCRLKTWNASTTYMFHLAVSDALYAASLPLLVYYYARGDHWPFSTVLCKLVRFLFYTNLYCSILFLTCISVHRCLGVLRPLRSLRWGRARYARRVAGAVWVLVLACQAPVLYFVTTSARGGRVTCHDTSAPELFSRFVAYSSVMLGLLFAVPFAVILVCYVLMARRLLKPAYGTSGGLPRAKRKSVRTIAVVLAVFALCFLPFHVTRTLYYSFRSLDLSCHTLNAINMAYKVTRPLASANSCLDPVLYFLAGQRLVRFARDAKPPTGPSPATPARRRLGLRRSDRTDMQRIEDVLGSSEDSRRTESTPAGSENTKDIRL

Platelet [14] = test: Anti-aggregatory activity in human platelet rich plasma assessed as inhibition of 20 uM ADP-induced platelet aggregation at 25 nM preincubated for 15 mins followed by ADP addition measured every 11 secs for 6 mins by 96-well microplate method; assay type: functional, cell-free
[15] = biological target: P2Y purinoceptor 4 (Homo sapiens) (UniProt P51582); test: Effect on human P2Y4 receptor
Chain of P2Y purinoceptor 4 (Homo sapiens) (P51582 whole entry): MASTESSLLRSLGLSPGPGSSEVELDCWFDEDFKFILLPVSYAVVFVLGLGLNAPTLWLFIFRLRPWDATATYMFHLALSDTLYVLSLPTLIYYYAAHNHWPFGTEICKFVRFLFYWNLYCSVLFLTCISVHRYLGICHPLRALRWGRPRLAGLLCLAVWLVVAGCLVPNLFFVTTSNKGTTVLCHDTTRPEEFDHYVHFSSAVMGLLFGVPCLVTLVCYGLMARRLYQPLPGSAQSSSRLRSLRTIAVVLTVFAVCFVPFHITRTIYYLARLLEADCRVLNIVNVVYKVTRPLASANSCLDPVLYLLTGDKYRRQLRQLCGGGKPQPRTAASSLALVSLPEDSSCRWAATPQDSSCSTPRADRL

Plasma [16] = test: Metabolic stability in human plasma assessed as first order elimination rate constant at 50 uM measured at 1 to 4 hrs; assay type: ADME, cell-free
Plasma [17] = test: Half life in human plasma at 50 uM measured at 1 to 4 hrs; assay type: ADME, cell-free
[18] = Anti-aggregatory activity in human platelet rich plasma assessed as inhibition of 20 uM ADP-induced P-selectin expression by fluorescence assay; assay type: functional, cell-free
Platelet [19] = test: Anti-aggregatory activity in ADP-induced human platelet rich plasma assessed as platelet surface activated GP2b-3a expression at 10 nM preincubated for 30 mins followed by 100 fold dilution by fluorescence assay; assay type: functional
Summary of the method: (§2)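 Human PRP from aspirin/NSAID-free donors in 3.2% citrate; platelets pre-incubated 30 min with 10 nM compound, then diluted 100-fold in platelet-poor plasma with or without 10 nM compound, stimulated with ADP; surface activated GPIIb-IIIa and P-selectin read as mean fluorescence intensity; means ± SEM of 3 experiments.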

Platelet [20] = test: Anti-aggregatory activity in ADP-induced human platelet rich plasma assessed as P-selectin expression at 10 nM preincubated for 30 mins followed by 100 fold dilution by fluorescence assay; assay type: functional; summary of the method: as §2
[21] = Anti-aggregatory activity in human platelet rich plasma assessed as inhibition of 20 uM ADP-induced platelet surface activated GP2b-3a expression by fluorescence assay; assay type: functional, cell-free
Plasma [22] = test: Drug metabolism in rat plasma assessed as MeSAMP(S) formation at 50 uM after 77 hrs by HPLC analysis; assay type: ADME, cell-free
Summary of the method: (§3)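 Frozen pooled heparinised rat or human plasma, thawed and warmed 5 min at 37 °C, spiked to 50 μM final compound (from 10 mM saline stock), held at 37 °C up to 77 h; heat-denatured plasma as chemical control; aliquots quenched with MeCN, ultrafiltered, dried, redissolved in pH 8.5 phosphate/EDTA; isocratic RP-HPLC, 273 nm; metabolites confirmed by reference compounds and LCMS; peak areas internally normalised.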

Plasma [23] = test: Metabolic stability in rat plasma assessed as first order elimination rate constant at 50 uM measured at 1 to 4 hrs; assay type: ADME, cell-free
[24] = Chemical stability in heat denaturated plasma (unknown origin); assay type: ADME, cell-free; summary of the method: as §3
Plasma [25] = test: Metabolic stability in fresh rat plasma assessed as compound degradation at 50 uM after 24 hrs by HPLC analysis; assay type: ADME, cell-free
Plasma [26] = test: Drug metabolism in human plasma assessed as MeSAdo formation at 50 uM after 77 hrs by HPLC analysis; assay type: ADME, cell-free; summary of the method: as §3
Plasma [27] = test: Drugmetabolism in human plasma assessed as MeSAMP(S) formation at 50 uM after 77 hrs by HPLC analysis; assay type: ADME, cell-free; summary of the method: as §3
Plasma [28] = test: Half life in rat plasma at 50 uM measured at 1 to 4 hrs; assay type: ADME, cell-free
Plasma [29] = test: Drug metabolism in rat plasma assessed as MeSAdo formation at 50 uM after 77 hrs by HPLC analysis; assay type: ADME, cell-free; summary of the method: as §3
Plasma [30] = test: Drug level in rat plasma treated with P'1,P'4-di-(2 methylthio-5'-adenosine) P'1,P'4-dithio-P'2,P'3-chloromethylenetetraphosphate, sodium salt at 50 uM after 77 hrs by HPLC analysis; assay type: ADME, cell-free; summary of the method: as §3
Plasma [31] = test: Drug level in human plasma treated with P'1,P'4-di-(2 methylthio-5'-adenosine) P'1,P'4-dithio-P'2,P'3-chloromethylenetetraphosphate, sodium salt at 50 uM after 77 hrs by HPLC analysis; assay type: ADME, cell-free
Summary of the method: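 Pooled heparinized human plasma, prewarmed 5 min at 37 °C, was spiked to 50 μM final from a saline stock and incubated at 37 °C. Aliquots were MeCN-precipitated, ultrafiltered (10K), dried, reconstituted in phosphate/EDTA pH 8.5, and run on C18 HPLC (isocratic 20% methanol, 50 mM phosphate pH 8.4, 10 mM EDTA, UV 273 nm). Diastereomer peak areas were internally normalized, with heat-denatured plasma and blank controls.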

[32] = Half life in rat plasma; assay type: ADME, cell-free
[33] = Half life in human plasma at 0.7 uM; assay type: ADME, cell-free

T1 sequence (P47900 whole entry): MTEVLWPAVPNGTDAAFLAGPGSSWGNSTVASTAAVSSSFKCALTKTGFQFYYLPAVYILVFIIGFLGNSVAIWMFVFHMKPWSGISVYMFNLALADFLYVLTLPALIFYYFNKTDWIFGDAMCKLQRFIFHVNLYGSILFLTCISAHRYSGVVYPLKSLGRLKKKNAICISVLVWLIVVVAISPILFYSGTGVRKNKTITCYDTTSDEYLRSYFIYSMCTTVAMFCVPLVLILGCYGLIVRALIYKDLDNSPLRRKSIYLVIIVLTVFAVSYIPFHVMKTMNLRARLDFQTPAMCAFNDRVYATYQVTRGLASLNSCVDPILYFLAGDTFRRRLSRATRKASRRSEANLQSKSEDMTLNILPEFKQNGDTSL

SMILES: CCSc1nc(N)c2ncn([C@@H]3O[C@H](COP(=O)([S-])OP(=O)([O-])C(Cl)P(=O)([O-])OP(=O)([S-])OC[C@H]4O[C@@H](n5cnc6c(N)nc(SCC)nc65)[C@H](O)[C@@H]4O)[C@@H](O)[C@H]3O)c2n1.[Na+].[Na+].[Na+].[Na+] (mixture of isomers)
- IC50 (P2Y purinoceptor 1 [1]): 9600 nM
- IC50 [2]: 54.3 nM
- IC50 (P2Y purinoceptor 12 [3]): 140 nM
- Activity (P2Y purinoceptor 1 [4]): inactive
- Activity [5]: 23.8%
- Ratio IC50 (Platelet [6]): 50
- inhibition (Platelet [7]): Active
- IC50 [8]: 3.32 µM
- Activity (P2Y purinoceptor 12 [9]): inactive

SMILES: CSc1nc(N)c2ncn([C@@H]3O[C@H](COP(=O)(S)OP(=O)(O)C(Cl)P(=O)(O)OP(=O)(S)OC[C@H]4O[C@@H](n5cnc6c(N)nc(SC)nc65)[C@H](O)[C@@H]4O)[C@@H](O)[C@H]3O)c2n1 (mixture of isomers)
- inhibition (Platelet [10]): Active
- inhibition (Platelet [11]): Dose-dependent effect
- Activity [12]: inactive
- Activity (P2Y purinoceptor 1 [4]): inactive
- Activity [5]: 0.24%
- Activity [13]: inactive
- inhibition (Platelet [14]): Active
- inhibition (Platelet [7]): Active
- Activity [15]: inactive
- Activity (P2Y purinoceptor 12 [9]): inactive

SMILES: CSc1nc(N)c2ncn([C@@H]3O[C@H](COP(=O)([S-])OP(=O)([O-])C(Cl)P(=O)([O-])OP(=O)([S-])OC[C@H]4O[C@@H](n5cnc6c(N)nc(SC)nc65)[C@H](O)[C@@H]4O)[C@@H](O)[C@H]3O)c2n1.[Na+].[Na+].[Na+].[Na+] (mixture of isomers)
- Kel (Plasma [16]): 0.0221 h⁻¹
- t1/2 (Plasma [17]): 31.3 h
- IC50 (P2Y purinoceptor 1 [1]): 2150 nM
- IC50 [2]: 63.6 nM
- IC50 [18]: 0.6 nM
- Activity (Platelet [19]): 80%
- IC50 (P2Y purinoceptor 12 [3]): 220 nM
- Activity (Platelet [20]): 80%
- IC50 [21]: 1.1 nM
- Drug metabolism (Plasma [22]): metabolite_detected
- Kel (Plasma [23]): 0.147 h⁻¹
- Ratio IC50 (Platelet [6]): 50
- Stability [24]: Stable
- Stability (Plasma [25]): Stable
- Drug metabolism (Plasma [26]): metabolite_detected
- Stability (Plasma [27]): Stable
- t1/2 (Plasma [28]): 4.73 h
- Drug metabolism (Plasma [29]): metabolite_detected
- IC50 [8]: 2.56 µM

SMILES: CSc1nc(N)c2ncn([C@@H]3O[C@H](COP(O)(O)=S)[C@@H](O)[C@H]3O)c2n1
- Drug metabolism (Plasma [30]): metabolite_detected

SMILES: CSc1nc(N)c2ncn([C@@H]3O[C@H](CO)[C@@H](O)[C@H]3O)c2n1
- Drug metabolism (Plasma [31]): metabolite_detected
- Drug metabolism (Plasma [30]): metabolite_detected

SMILES: Nc1nc(Br)nc2c1ncn2[C@@H]1O[C@H](COP(=O)(S)OP(=O)(O)C(Cl)P(=O)(O)OP(=O)(S)OC[C@H]2O[C@@H](n3cnc4c(N)nc(Br)nc43)[C@H](O)[C@@H]2O)[C@@H](O)[C@H]1O (mixture of isomers)
- IC50 (P2Y purinoceptor 1 [1]): 2240 nM
- IC50 [2]: 4520 nM
- IC50 (P2Y purinoceptor 12 [3]): 340 nM
- Activity (P2Y purinoceptor 1 [4]): inactive
- Activity [5]: 1.8%
- inhibition (Platelet [7]): Active
- IC50 [8]: 6.22 µM
- Activity (P2Y purinoceptor 12 [9]): inactive

SMILES: Nc1ncnc2c1ncn2[C@@H]1O[C@H](COP(=O)(O)OP(=O)(O)OP(=O)(O)OP(=O)(O)OC[C@H]2O[C@@H](n3cnc4c(N)ncnc43)[C@H](O)[C@@H]2O)[C@@H](O)[C@H]1O [DIADENOSINE TETRAPHOSPHATE]
- Activity [5]: 198%
- half-life [32]: 2.99 min
- half-life at 0.7 µM [33]: 2 min
